DAT uptake mod: human DAT dopamine uptake with cocaine, either direction; Q01959; LLC-PK1 hDAT cells, [14C]-dopamine uptake with cocaine IC80; actives deviate in either direction; B-score at 10 µM; actives 1.3% (n = 110,000); AID 449768;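 active means Z score or B-score, a plate-position-corrected score, falls beyond the plate's 99.7% confidence bounds, in either direction; inactive means both scores lie inside the 99.7% bounds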;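 further: scored against the spread of the other compound wells on the same plate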
Plk1 PBD FP: inhibitors of human Plk1 polo box domain binding | P53350 | Plk1 PBD phosphopeptide binding, fluorescence polarization | inhibition, %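 (tested at about 20 µM)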 | actives 0.13% (n = 97,000); in the data active means inhibition above about 34%, passing the limit was not always enough
FAK blocker: inhibitors of human focal adhesion kinase | Q05397 | biochemical FAK kinase activity assay | inhibition, %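 (tested at 7 µM)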 | actives 0.84% (n = 97,000) | AID 727; in the data active means inhibition above about 19%;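 further: 0% = DMSO and 100% = reference compound high control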
Rev-RRE block: inhibitors of HIV-1 Rev-RRE RNA interaction; actives 0.79% (n = 97,000); P05866; Rev peptide-RRE RNA binding, FRET; inhibition, % at 8 µM; AID 704;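 active means inhibition above the screen-wide mean plus 3 SD, cut at about 35% in these data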;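 further: 0% = median DMSO wells and 100% = median Neomycin B control wells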
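Probe or stimulus: fluorescein-Rev peptide as binding partner; assay system: Cy5-tagged RRE RNA duplex with fluorescein-tagged Rev peptide; timing: 5 min compound–RNA preincubation, then 15 min with peptide, 25 °C; medium: HEPES pH 7.5 buffer with KCl, MgCl2, NaCl and EDTA; signal: fluorescein-to-Cy5 FRET, 480 nm excitation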
PLK1 inh: inhibitors of human PLK1 kinase; P53350; recombinant PLK1 kinase, TR-FRET peptide phosphorylation; inhibition, % at 10 µM; actives 0.53% (n = 97,000); AID 619;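 active means inhibition of 50% or more in the single-concentration screen; inactive means inhibition below 50%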;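 further: 0% = DMSO max control and 100% = H-89 dihydrochloride min control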
EphB4 antag: antagonists of human EphB4-ephrin-B2 interaction; EphB4 LBD / TNYL-RAW-Alexa532 peptide, fluorescence polarization; inhibition, % at 7 µM; actives 0.15% (n = 97,000); AID 720;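 active means inhibition above the screen-wide mean inhibition plus 3 SD, cut at about 15% in these data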;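 further: 0% = DMSO wells and 100% = excess unlabeled TNYL-RAW peptide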
Active calls of the source: *; . = not tested or not shown; ! = not confirmed by another sample; [ ] = remark or other dose. Most compounds without a hit are left out; they make up all but 3.2% or so of the library.

SMILES | DAT uptake mod | Plk1 PBD FP | FAK blocker | Rev-RRE block | PLK1 inh | EphB4 antag
COc1cccc(-c2nc(CS(=O)CC(=O)NC3CC3)c(C)o2)c1 (stereo unspecified) | -1.03 | -11.9 | 3.2 | 4.9 | 69.3* | -2.6
CCC(C)n1cnc2c(c1=O)c1nc3ccccc3nc1n2Cc1ccc2c(c1)OCO2 (stereo unspecified) | 4.12* | -0.2 | -3.8 | -1.8 | -15.8 | -1.5
COc1ccc(C2N3CC4(C)CN2CC(C)(C3)C4)cc1OC (stereo unspecified) | -7.5* | . | . | . | . | .
Cc1ccsc1C1C2=C(CCCC2=O)Nc2ncnn21 (stereo unspecified) | -0.0156 | -10.4 | 1.8 | 8.3 | 61.2* | 2.9
Cc1ccccc1OCc1nnc(SCC(=O)N2CCc3ccccc32)n1C | -8.59* | -13.8 | -0.5 | 10.8 | -7.3 | -3.7
O=C(NCCO)c1ccccc1O | -9.92* | -0.3 | 1.9 | 7.4 | -7.9 | 4.1
CSc1nnc(C)c(/C=C/Nc2ccc(C)cc2)n1 | -1.05 | -45.3 | -2.6 | 109.5*[fluorescence artefact?] | -7.3 | 5.9
O=C(CCCNS(=O)(=O)c1cccc2nsnc12)NCc1ccccc1 | 1.62 | 0.1 | 8.4 | 1.3 | -1.8 | 2.7
COc1ccc(-c2[nH]ncc2/C=C(/C#N)C(=O)NC2CCCCCC2)cc1 | 2.85* | -8.4 | 8.2 | 13.9 | -6.8 | 4.8
CCOC(=O)C1=C(C)NC(=S)NC1c1ccc(-c2cccc(Cl)c2C)o1 (stereo unspecified) | -8.71* | 9.8 | -0.9 | -5.3 | -9.6 | 1.9
COCCN=C1Sc2nc3ccc(C)cc3cc2CN1Cc1ccco1 | 3.17* | -21.5 | -0.5 | 3.2 | -1.2 | 5.1
Cn1nc(-c2ccc(Cl)cc2)c2cc(C(=O)NCCN3CCOCC3)sc21 | 2.61* | 19.0 | -7.9 | 9.3 | 40.0 | -6.4
O=C(O)CP(=O)(c1ccccc1)c1ccccc1 | 0.014 | 10.0 | -2.6 | 4.8 | -7.3 | 1.3
CC(=O)[C@@H]1[C@@H]2C(=O)N(Cc3ccccc3)C(=O)[C@@H]2C2c3ccccc3C=CN21 (stereo partly specified) | 0.339 | -28.3 | 12.5 | 64.2* | -8.8 | -6.9
Cc1c(C(=O)OC2CCCCC2)sc2nc[nH]c(=O)c12 | -0.231 | -1.3 | 0.7 | 24.2 | 68.3* | 2.0
COc1cccc(-n2c(SCC(=O)N3CCOCC3)nnc2-c2c[nH]c3ccccc23)c1 | 0.36 | 7.3 | 1.6 | 7.9 | 63.4* | 2.0
CC(C)CCNC(=O)c1cc(-c2ccco2)nc2ccccc12 | 0.399 | -34.9 | 0.8 | 4.8 | -2.5 | -1.1
Nc1ccccc1C#Cc1cnccn1 | -0.0248 | . | . | . | . | .
CC(O)CNc1nc2ccccc2n1CC(=O)NCCc1ccc(Cl)cc1 (stereo unspecified) | -1.3 | 14.0 | -2.4 | 0.2 | -6.4 | 0.8
CC(C)(C)n1nnnc1CN1CCSCC1 | -0.83 | 26.0 | -0.6 | 6.1 | 1.0 | -6.4
CC1CCN(C(=O)c2ccc(CSc3nc4ccncc4n3Cc3ccc(F)cc3)cc2)CC1 | 3.51* | . | . | . | . | .
COCCN1C(=O)c2ccccc2C(C(=O)N2CCN(c3ccccc3)CC2)C1c1ccc(F)cc1 (stereo unspecified) | 0.245 | 16.3 | 0.2 | 1.6 | -11.1 | -1.8
Cn1c(=O)c2ncn(CC(=O)Nc3ccc4c5c(cccc35)CC4)c2n(C)c1=O | 0.232 | -28.7 | -2.6 | 45.8* | -5.8 | 7.7
Cc1ccc2[nH]c(=O)c(CN(CCO)C(=O)N(C)C)cc2c1 | -0.0395 | -6.8 | -1.0 | 3.7 | 1.4 | -3.0
Cc1ccc(S(=O)(=O)/N=C2/NC(=O)/C(=C/c3cccnc3)S2)cc1 | 0.705 | 7.1 | 0.8 | 2.5 | 19.5 | 8.8
SMILES | DAT uptake mod | Plk1 PBD FP | FAK blocker | Rev-RRE block | PLK1 inh | EphB4 antag
COC(=O)c1ccc(NC(=O)CN2C(=O)CNC2=O)cc1 | -0.559 | -18.4 | 1.5 | 2.3 | -19.0 | -0.2
Cc1cc(C)c(S(=O)(=O)c2ccccc2)c(Cl)n1 | -0.722 | 8.9 | 1.6 | 0.4 | 63.9* | -6.1
Cc1ccnc2nc(C(=O)Nc3ccc4c(c3)OCO4)nn12 | 0.521 | 0.3 | -0.1 | 8.1 | -10.4 | 4.8
CCOC(=O)c1ccc(NC(=O)C2CCN(S(=O)(=O)CC)CC2)cc1 | -7.35* | -0.1 | 1.6 | 4.0 | -4.3 | 7.0
COC(=O)CCC(=O)OC1(C)C(=O)C=C2C=C(C3CC3)N(Cc3ccccc3)C=C2C1=O (stereo unspecified) | -2.31* | . | . | . | . | .
O=C(CN1C(=O)COc2ccccc21)N1CCc2ccccc21 | -0.234 | 6.3 | -3.5 | 1.8 | 4.4 | 4.0
Clc1ccc2c(Cl)c(-c3nnc(-c4ccccc4)o3)sc2c1 | . | 6.2 | -0.2 | 11.3 | -12.6 | 6.0
N/C(=N\S(=O)(=O)c1cccs1)c1ccccc1 | 0.371 | 9.5 | 0.1 | 5.3 | -9.8 | 0.6
COc1ccc(C)cc1-n1nnnc1SCc1cc(=O)n2cc(C)ccc2n1 | 0.0615 | . | . | . | . | .
O=C(C1CC1)N1CCN(C(c2ccccc2)c2ccccc2)CC1 | 0.162 | -3.3 | -1.9 | 3.0 | -4.5 | -0.3
COc1cccc(NC(=O)CC2C(=O)NC3CCCCC3N2C(=O)c2ccc(F)cc2)c1 (stereo unspecified) | 0.181 | -14.9 | -0.8 | 0.0 | -13.0 | -2.5
CN(C)/C=C1/Sc2ccccc2C1=O | -1.32 | 1.1 | -1.8 | 2.0 | -7.0 | -7.8
CNc1ccc(Br)cc(C(=O)/C=C/c2cccc(OC)c2)c1=O | 0.0237 | 0.5 | 6.3 | 53.0* | -1.4 | 12.5
CCC(=O)Nc1cc(C)c(NC(=O)CCc2ccccc2)cn1 | -0.935 | -11.2 | 2.3 | 37.8* | -5.6 | -0.2
CC(C)CCn1c(=O)c2ccccc2n2c(CN(C)Cc3ccccc3)nnc12 | -8.56* | -11.0 | -0.7 | 3.5 | -9.1 | -1.6
Cc1ccc(NC(=O)Cc2nnc(SCC(=O)c3ccc(Br)cc3)n2C)cc1Cl | . | 11.4 | -0.7 | -1.4 | -10.2 | 1.2
Cc1cccc(N2C(=O)c3cccc4c(N(C)CCO)ccc(c34)C2=O)c1 | 0.0482 | -127.7 | 1.4 | 128.7*[fluorescence artefact?] | -29.4 | 5.0
O=c1cc2c(nn1Cc1ccccc1Cl)-c1ccccc1CC2 | -0.0483 | 4.1 | -1.8 | 14.9 | -10.2 | -0.9

Screening results as filed in PubChem BioAssay.
